Reference: ChEMBL document CHEMBL4831540, “Discovery of Aficamten (CK-274), a Next-Generation Cardiac Myosin Inhibitor for the Treatment of Hypertrophic Cardiomyopathy” (J Med Chem, 2021)
In brackets after ≈: the same amount, converted by molar mass.

Legend:
[1] = Cmax in Sprague-Dawley rat at 3 mg/kg, po; type: ADME, organism-based; parameters: route oral, dose 3 mg/kg; settings: in vivo
[2] = Tmax in Sprague-Dawley rat at 3 mg/kg, po; type: ADME, organism-based; settings: in vivo
Outline: (§1)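 Single iv or oral doses in male animals, 3 per group except dog iv (2 animals). Plasma concentration–time profiles gave Cmax, tmax, AUC0–t, clearance, steady-state volume of distribution, half-life and bioavailability.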

[3] = Plasma protein binding in rat plasma assessed as unbound concentration at 5 uM incubated for 6 hrs by HPLC analysis; type: ADME, cell-free
[4] = Oral bioavailability in mouse at 1 mg/kg; type: ADME, organism-based; settings: in vivo; outline: as §1
[5] = Metabolic stability in human liver microsomes assessed as intrinsic clearance measured upto 90mins by HPLC/MS/MS analysis; type: ADME, Microsome; settings: read-out: CLH
[6] = Metabolic stability in rat liver microsomes assessed as intrinsic clearance measured upto 90mins by HPLC/MS/MS analysis; type: ADME, Microsome; settings: read-out: CLH
[7] = Solubility of the compound at pH 6.8 by shake flask method; type: physicochemical; settings: buffer
Outline: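 Shake-flask solubility at pH 6.8; solid form not characterized.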

Cytochrome P450 1A2 = target: T1, Cytochrome P450 1A2 (Homo sapiens, UniProt P05177); assay: Inhibition of CYP1A2 in human liver microsomes assessed as phenacetin O-deethylation reaction incubated for 30 mins in presence of NADP by LC-MS/MS analysis; type: ADME
T1 sequence (P05177 whole entry): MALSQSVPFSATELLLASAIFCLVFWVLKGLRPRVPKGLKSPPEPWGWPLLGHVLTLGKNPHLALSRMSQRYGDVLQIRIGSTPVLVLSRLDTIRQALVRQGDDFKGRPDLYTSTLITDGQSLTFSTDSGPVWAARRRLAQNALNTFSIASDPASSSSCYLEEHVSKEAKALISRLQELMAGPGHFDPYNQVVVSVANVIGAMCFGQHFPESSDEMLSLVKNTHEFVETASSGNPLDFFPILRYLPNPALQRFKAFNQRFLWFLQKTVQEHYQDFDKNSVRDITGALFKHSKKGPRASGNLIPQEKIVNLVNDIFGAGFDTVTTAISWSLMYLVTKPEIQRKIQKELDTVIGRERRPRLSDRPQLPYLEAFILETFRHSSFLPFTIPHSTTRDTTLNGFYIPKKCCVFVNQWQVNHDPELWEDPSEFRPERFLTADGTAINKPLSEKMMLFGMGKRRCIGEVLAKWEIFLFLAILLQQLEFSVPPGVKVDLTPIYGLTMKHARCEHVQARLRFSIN

[8] = Oral bioavailability in Sprague-Dawley rat at 3 mg/kg; type: ADME, organism-based; settings: in vivo; outline: as §1
[9] = Ratio of IC50 to IC10 for anti-hypertrophic cardiomyopathy in po dosed Sprague-Dawley rat assessed as reduction in fractional shortening measured upto 24 hrs by echocardiography; type: functional; settings: time hrs <=24
Outline: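 Sprague–Dawley rats received single oral doses from 0.5 to 4 mg/kg. LV dimensions and fractional shortening were read by echocardiography at set times over 24 h, with blood drawn at each reading for compound level. Concentrations giving 50% and 10% FS reduction were derived, and their IC50/IC10 ratio was calculated.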

[10] = Volume of distribution at steady state in cynomolgus monkey at 1 mg/kg, iv; type: ADME, organism-based, Macaca fascicularis; settings: in vivo, read-out: Vdss; outline: as §1
Rattus norvegicus [11] = assay: Anti-hypertrophic cardiomyopathy in po dosed Sprague-Dawley rat assessed as reduction in fractional shortening by measuring free concentration measured upto 24 hrs by echocardiography; type: functional; settings: time hrs <=24
Outline: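 Sprague–Dawley rats received single oral doses of 0.5–4 mg/kg, with fractional shortening measured by echocardiography over 24 h. Blood was sampled at each echo time point. Plasma levels were converted to free concentrations using rat plasma protein binding, and free IC10 and IC50 were derived from the FS reduction–concentration relationship.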

[12] = Half life in cynomolgus monkey at 1 mg/kg, po; type: ADME, organism-based, Macaca fascicularis; settings: in vivo
Outline: (§2)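 Multi-species PK study in male animals, n = 3 per group (dog IV arm n = 2). Iv and oral dosing with plasma concentration–time profiles yielding Cmax, tmax, AUC0–t, CL, Vss, t1/2 and F.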

[13] = Tmax in cynomolgus monkey at 1 mg/kg, po; type: ADME, organism-based, Macaca fascicularis; settings: in vivo; outline: as §1
Rattus norvegicus [14] = assay: Anti-hypertrophic cardiomyopathy in Sprague-Dawley rat assessed as reduction in fractional shortening at 4 mg/kg, po measured upto 24 hrs by echocardiography relative to control; type: functional; parameters: scale not given: the % may be the effect or the level left; settings: time hrs <=24
Outline: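 Normal Sprague–Dawley rats were given single oral doses of 0.5–4 mg/kg. Left ventricular dimensions and fractional shortening were measured by echocardiography at selected time points over 24 h, relative to vehicle treatment.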

[15] = Clearance in Beagle dog at 1 mg/kg, iv; type: ADME, organism-based, Canis lupus familiaris; settings: in vivo; outline: as §2
[16] = Oral bioavailability in Beagle dog at 1 mg/kg; type: ADME, organism-based, Canis lupus familiaris; settings: in vivo; outline: as §2
Cytochrome P450 2C9 = Cytochrome P450 2C9 (Homo sapiens, UniProt P11712); assay: Inhibition of CYP2C9 in human liver microsomes assessed as diclofenac 4'-hydroxylation reaction incubated for 30 mins in presence of NADP by LC-MS/MS analysis; type: ADME
Cytochrome P450 2C9, sequence (P11712 whole entry): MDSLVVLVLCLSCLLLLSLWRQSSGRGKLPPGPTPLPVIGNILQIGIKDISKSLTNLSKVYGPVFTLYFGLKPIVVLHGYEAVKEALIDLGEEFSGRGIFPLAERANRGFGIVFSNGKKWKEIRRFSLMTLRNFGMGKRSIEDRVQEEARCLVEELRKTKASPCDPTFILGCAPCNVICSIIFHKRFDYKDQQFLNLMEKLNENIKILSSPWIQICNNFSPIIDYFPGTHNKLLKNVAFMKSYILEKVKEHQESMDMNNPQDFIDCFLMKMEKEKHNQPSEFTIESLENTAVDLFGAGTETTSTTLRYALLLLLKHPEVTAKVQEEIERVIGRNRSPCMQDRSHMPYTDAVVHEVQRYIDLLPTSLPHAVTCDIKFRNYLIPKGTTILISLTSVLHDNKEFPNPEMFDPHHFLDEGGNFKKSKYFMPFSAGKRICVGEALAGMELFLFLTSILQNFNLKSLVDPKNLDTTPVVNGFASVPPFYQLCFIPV

[17] = Clearance in Sprague-Dawley rat at 0.5 mg/kg; type: ADME, organism-based; settings: in vivo
[18] = Half life in Sprague-Dawley rat at 1 mg/kg; type: ADME, organism-based; settings: in vivo
Outline: (§3)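 Rat PK with iv and po administration at 1 mg/kg. Clearance and half-life came from the iv arm, and bioavailability from the iv/po comparison.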

[19] = Half life in Sprague-Dawley rat at 1 mg/kg, iv; type: ADME, organism-based; settings: in vivo; outline: as §3
Cytochrome P450 3A4 [20] = target: T2, Cytochrome P450 3A4 (Homo sapiens, UniProt P08684); assay: Inhibition of CYP3A4 in human liver microsomes assessed as testosterone 6-beta-hydroxylation reaction incubated for 30 mins in presence of NADP by LC-MS/MS analysis; type: ADME
Target sequence in this assay (P08684 whole entry): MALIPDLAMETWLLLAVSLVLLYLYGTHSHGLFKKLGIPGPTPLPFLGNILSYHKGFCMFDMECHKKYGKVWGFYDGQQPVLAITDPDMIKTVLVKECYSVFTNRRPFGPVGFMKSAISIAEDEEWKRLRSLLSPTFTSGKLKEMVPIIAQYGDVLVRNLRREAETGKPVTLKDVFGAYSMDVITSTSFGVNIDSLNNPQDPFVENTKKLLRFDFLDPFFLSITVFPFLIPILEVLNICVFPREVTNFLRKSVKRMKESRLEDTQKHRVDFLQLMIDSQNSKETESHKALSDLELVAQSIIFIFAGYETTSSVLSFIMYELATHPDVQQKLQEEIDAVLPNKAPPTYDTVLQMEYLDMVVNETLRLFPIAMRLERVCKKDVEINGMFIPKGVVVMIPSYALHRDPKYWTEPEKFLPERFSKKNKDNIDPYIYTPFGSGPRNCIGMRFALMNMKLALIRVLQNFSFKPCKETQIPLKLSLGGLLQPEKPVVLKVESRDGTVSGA

Cytochrome P450 3A4 [21] = target: T2, Cytochrome P450 3A4; assay: Inhibition of CYP3A4 in human liver microsomes incubated for 30 mins in presence of NADP by LC-MS/MS analysis
Target sequence in this assay (P08684 whole entry, looked up): as the sequence (P08684 whole entry) above

[22] = Oral bioavailability in cynomolgus monkey at 1 mg/kg; type: ADME, organism-based, Macaca fascicularis; settings: in vivo; outline: as §1
[23] = Plasma protein binding in human assessed as unbound fraction; type: ADME, cell-free
[24] = Tmax in Beagle dog at 1 mg/kg, po; type: ADME, organism-based, Canis lupus familiaris; settings: in vivo; outline: as §1
[25] = Inhibition of full-length myosin ATPase activity in bovine cardiac myofibrils; type: subcellular, Bos taurus, Heart
Outline: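 Bovine cardiac myofibril ATPase assay run at a calcium level giving 75% of maximal activity.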

[26] = Half life in Sprague-Dawley rat at 8 mg/kg, po; type: ADME, organism-based; settings: in vivo; outline: as §2

- Cmax [1]: 3170 ng/mL
- Tmax [2]: 0.42 h
- fraction unbound at 6 h, 5 µM [3]: 0.018
- bioavailability [4]: 98%
- CLint scaled [5]: < 11 mL/min/kg
- CLint scaled [6]: < 21 mL/min/kg
- solubility thermodynamic [7]: 97 µM (≈ 32.7 µg/mL)
- IC50 (Cytochrome P450 1A2): > 100 µM
- bioavailability [8]: 58%
- Vd [10]: 7.76 L/kg
- half-life [12]: 12.1 h
- Tmax [13]: 1.17 h
- clearance [15]: 3.3 mL/min/kg
- bioavailability [16]: 45%
- IC50 (Cytochrome P450 2C9): > 100 µM
- clearance [17]: 2 mL/min/kg
- half-life [18]: 3 h
- half-life [19]: 3 h
- IC50 (Cytochrome P450 3A4 [20]): > 100 µM
- IC50 (Cytochrome P450 3A4 [21]): > 100 µM
- bioavailability [22]: 41%
- fraction unbound [23]: 0.095
- Tmax [24]: 0.33 h
- IC50 [25]: 1.4 µM
- half-life [26]: 3.3 h
SMILES: CCc1nc(-c2ccc3c(c2)CC[C@H]3NC(=O)c2cnn(C)c2)no1 [AFICAMTEN]
- Ratio [9]: 9.9
- IC10 (Rattus norvegicus [11]): 0.0144 µM
- Activity (Rattus norvegicus [14]): 70%
